{"source": "paper PMC3319156", "about": "(Journal of Medicinal Chemistry, 2011)", "key": {"[1]": {"test_system": "cultured melanoma, breast, prostate, and pancreatic tumor cell lines", "conditions": "cited from earlier work"}, "Tyr705 of Stat3": {"molecular_target": "Tyr705 of Stat3 (Homo sapiens, UniProt P40763)", "sequence (P40763 whole entry)": "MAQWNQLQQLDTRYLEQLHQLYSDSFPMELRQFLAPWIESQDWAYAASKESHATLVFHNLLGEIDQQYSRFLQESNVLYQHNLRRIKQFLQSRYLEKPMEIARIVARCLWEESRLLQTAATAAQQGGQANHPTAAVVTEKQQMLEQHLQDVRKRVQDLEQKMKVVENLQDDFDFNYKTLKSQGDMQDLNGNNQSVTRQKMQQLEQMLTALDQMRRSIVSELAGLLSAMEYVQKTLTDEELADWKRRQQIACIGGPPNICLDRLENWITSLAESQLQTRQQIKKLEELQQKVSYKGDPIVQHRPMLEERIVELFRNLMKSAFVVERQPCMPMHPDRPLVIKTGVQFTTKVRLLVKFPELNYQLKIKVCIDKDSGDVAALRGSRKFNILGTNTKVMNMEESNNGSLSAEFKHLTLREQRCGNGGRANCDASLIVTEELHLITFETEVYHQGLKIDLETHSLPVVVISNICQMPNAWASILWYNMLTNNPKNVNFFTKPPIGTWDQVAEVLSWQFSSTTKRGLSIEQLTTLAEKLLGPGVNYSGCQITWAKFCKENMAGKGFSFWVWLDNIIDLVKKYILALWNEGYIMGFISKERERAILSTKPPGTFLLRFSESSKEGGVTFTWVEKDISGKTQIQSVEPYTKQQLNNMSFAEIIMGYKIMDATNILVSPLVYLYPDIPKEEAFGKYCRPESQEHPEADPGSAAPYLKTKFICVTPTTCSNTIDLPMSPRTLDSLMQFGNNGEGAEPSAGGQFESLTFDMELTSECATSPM", "experiment": "Inhibition of constitutive Stat3 Tyr705 phosphorylation in MDA-MB-468 cells", "format": "cell-based", "conditions": "for concentration at which pStat3 was completely inhibited / concentration with noticeable inhibition of pStat3: MDA-MB-468, 2 h treatment, western blot; for time at which pStat3 formation was completely inhibited / time for which complete inhibition of pStat3 was sustained: MDA-MB-468, single dose of 5 µM; for effect on pStat3 band at 25 µM: MDA-MB-468, 25 µM", "how_it_was_run": "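MDA-MB-468 cells (4 × 10^5/well) were grown overnight in DMEM with 10% FCS. Prodrug was given from a 10 mM DMSO stock prepared fresh, for 2 h, or over a time course. After ice-cold PBS washes, cells were lysed (Hepes pH 7.4, Triton X-100, NaF, vanadate, protease inhibitors). 12 µg protein went on 8% SDS-PAGE/PVDF with 5% BSA block. Blots were probed for pStat3 Y705 by ECL, stripped at 50°C, and reprobed for total Stat3.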"}, "Ser473 of Akt": {"test_system": "Ser473 of Akt", "experiment": "Akt Ser473 phosphorylation in MDA-MB-468 cells", "format": "cell-based", "conditions": "MDA-MB-468, 5 µM, 1.5 h then EGF 30 min"}, "MDA-MB-468 cells": {"test_system": "MDA-MB-468 cells", "experiment": "Cytotoxicity to MDA-MB-468 cells, MTT assay", "format": "cell-based", "conditions": "MDA-MB-468, treated daily for three days", "how_it_was_run": "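MDA-MB-468 cells in DMEM with 10% FBS were plated at 1500 cells/well in triplicate, and the medium was changed the next day. Prodrug was dissolved fresh in ethanol to a 10 mM stock, diluted, and added. Further doses went into the same medium at 24 and 48 h, with final ethanol below 1%. Viability was read by MTT.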"}, "[2]": {"test_system": "Tyr861 of the focal adhesion kinase (FAK)", "experiment": "Constitutive FAK Tyr861 phosphorylation in MDA-MB-468 cells", "format": "cell-based", "conditions": "MDA-MB-468, 2 h treatment", "how_it_was_run": "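Constitutive signal, no stimulus: MDA-MB-468 cells were plated overnight in DMEM/10% FCS and given test compound from a 10 mM DMSO stock for 2 h. Cells were lysed in Hepes pH 7.4 detergent buffer with phosphatase and protease inhibitors. Protein was separated by SDS-PAGE, blotted to PVDF, blocked with 5% BSA, and probed for pTyr861 FAK and total FAK.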"}, "Tyr694 of Stat5": {"test_system": "Tyr694 of Stat5", "experiment": "Stat5 Tyr694 phosphorylation in MDA-MB-468 cells", "format": "cell-based", "conditions": "MDA-MB-468, 5 µM, 1.5 h then EGF 30 min"}, "Tyr701 of Stat1": {"molecular_target": "T1, Tyr701 of Stat1 (Homo sapiens, UniProt P42224)", "T1 sequence (P42224 1-750)": "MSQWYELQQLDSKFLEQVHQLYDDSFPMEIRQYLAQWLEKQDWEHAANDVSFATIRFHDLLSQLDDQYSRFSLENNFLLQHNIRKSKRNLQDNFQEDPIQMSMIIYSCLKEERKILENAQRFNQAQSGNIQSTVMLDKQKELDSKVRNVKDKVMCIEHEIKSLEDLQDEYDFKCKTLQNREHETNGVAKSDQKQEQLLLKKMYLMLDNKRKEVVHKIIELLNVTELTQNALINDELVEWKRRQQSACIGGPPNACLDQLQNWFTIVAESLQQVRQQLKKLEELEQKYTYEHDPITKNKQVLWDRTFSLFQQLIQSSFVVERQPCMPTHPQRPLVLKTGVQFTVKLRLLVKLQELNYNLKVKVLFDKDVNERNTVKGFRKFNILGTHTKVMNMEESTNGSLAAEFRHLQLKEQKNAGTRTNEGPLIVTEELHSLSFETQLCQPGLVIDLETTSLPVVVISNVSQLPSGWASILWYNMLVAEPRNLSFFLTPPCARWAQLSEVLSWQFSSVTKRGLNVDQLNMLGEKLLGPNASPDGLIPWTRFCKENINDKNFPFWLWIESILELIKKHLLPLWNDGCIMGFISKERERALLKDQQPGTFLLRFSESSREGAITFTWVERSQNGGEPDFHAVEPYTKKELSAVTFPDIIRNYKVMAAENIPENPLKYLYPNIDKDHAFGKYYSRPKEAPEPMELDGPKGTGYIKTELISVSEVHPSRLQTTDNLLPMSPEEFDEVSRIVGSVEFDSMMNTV", "experiment": "IFNγ-stimulated Stat1 Tyr701 phosphorylation in MDA-MB-468 cells", "format": "cell-based", "conditions": "MDA-MB-468, 1.5 h then 30 min IFNγ", "how_it_was_run": "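MDA-MB-468 cells were prepared as for the Stat3 assay (plated overnight in DMEM/10% FCS) and exposed to increasing test compound concentrations for 1.5 h. Interferon γ was then added at 25 ng/mL for 30 min. Lysates were run on PAGE, blotted to PVDF, and probed for pTyr701 Stat1 and total Stat1 with chemiluminescent detection.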"}, "H528": {"test_system": "H528", "experiment": "Growth inhibition of H528 NSCLC cells", "format": "cell-based", "conditions": "H528, 5–10 µM, data not shown"}, "Stat3 [3]": {"molecular_target": "T2, Stat3 (Homo sapiens, UniProt P40763)", "T2 sequence (P40763 whole entry)": "as the sequence (P40763 whole entry) above", "experiment": "EGF-stimulated Stat3 phosphorylation in MDA-MB-468 cells", "format": "cell-based", "conditions": "MDA-MB-468, 5 µM, 1.5 h then EGF 30 min"}, "Stat3 [4]": {"molecular_target": "T2, Stat3", "experiment": "Inhibition of constitutive Stat3 phosphorylation in BT20 breast tumor cells", "format": "cell-based", "conditions": "screen"}, "Tyr861 of FAK": {"test_system": "Tyr861 of FAK", "conditions": "tumor cells; cited from earlier work"}}}
{"compound": "Cc1cc(Nc2nc(N[C@@H](C)c3ncc(F)cn3)ncc2Cl)n[nH]1", "note": "[AZD1480]", "values": [{"measurement": "cytotoxicity at concentrations that completely eliminated Tyr705 phosphorylation", "setting": "[1]", "value": "not cytotoxic"}]}
{"compound": "CC(C)(C)c1nc2c3cc[nH]c(=O)c3c3cc(F)ccc3c2[nH]1", "note": "[P6]", "values": [{"measurement": "cytotoxicity at concentrations that completely eliminated Tyr705 phosphorylation", "setting": "[1]", "value": "not cytotoxic"}]}
{"compound": "C/C(=C\\C(=O)N[C@H]1CCc2cccc3c2N(C1=O)[C@H](C(=O)N[C@@H](CCC(N)=O)C(=O)NCc1ccccc1)C3)c1ccc(C(F)(F)P(=O)(OCOC(=O)C(C)(C)C)OCOC(=O)C(C)(C)C)cc1", "note": "[compound 32]", "values": [{"measurement": "effect on level of pStat3", "setting": "Tyr705 of Stat3; MDA-MB-468, 2 h, increasing concentrations", "value": "reduced the level of pStat3 in a dose-dependent manner"}]}
{"compound": "C[C@H](CCC(N)=O)NC(=O)[C@@H]1Cc2cccc3c2N1C(=O)[C@@H](NC(=O)/C=C/c1ccc(C(F)(F)P(=O)(OCOC(=O)C(C)(C)C)OCOC(=O)C(C)(C)C)cc1)CC3", "note": "[compound 33]", "values": [{"measurement": "concentration at which pStat3 was completely inhibited", "setting": "Tyr705 of Stat3", "value": 0.5, "unit": "µM"}, {"measurement": "concentration with noticeable inhibition of pStat3", "setting": "Tyr705 of Stat3", "value": 0.1, "unit": "µM"}]}
{"compound": "CCCC[C@H](NC(=O)/C=C(\\C)c1ccc(C(F)(F)P(=O)(OCOC(=O)C(C)(C)C)OCOC(=O)C(C)(C)C)cc1)C(=O)N1C[C@H]2C[C@H]2[C@H]1C(=O)N[C@@H](CCC(N)=O)C(C)OCc1ccccc1", "note": "(stereo partly drawn) [compound 35]", "values": [{"measurement": "Akt Ser473 phosphorylation", "setting": "Ser473 of Akt", "value": "do not inhibit Akt phosphorylation"}, {"measurement": "survival curves with daily dosing compared with single dose", "setting": "MDA-MB-468 cells", "value": "little change in the survival curves"}, {"measurement": "FAK Tyr861 phosphorylation", "setting": "[2]", "value": "no reduction of Tyr861 phosphorylation"}, {"measurement": "Stat5 phosphorylation", "setting": "Tyr694 of Stat5", "value": "not inhibited"}, {"measurement": "concentration at which pStat3 was completely inhibited", "setting": "Tyr705 of Stat3", "value": 0.5, "unit": "µM"}, {"measurement": "time at which pStat3 formation was completely inhibited", "setting": "Tyr705 of Stat3", "value": 30, "unit": "min"}, {"measurement": "time for which complete inhibition of pStat3 was sustained", "setting": "Tyr705 of Stat3", "value": 4, "unit": "h"}, {"measurement": "concentration of complete inhibition of Stat1 phosphorylation", "setting": "Tyr701 of Stat1", "value": 5, "unit": "µM"}, {"measurement": "inhibition", "setting": "H528", "value": "< 20", "unit": "%"}, {"measurement": "increase in Stat3 phosphorylation induced by EGF", "setting": "Stat3 [3]", "value": "completely inhibited"}, {"measurement": "ability to inhibit constitutive phosphorylation of Stat3", "setting": "Stat3 [4]", "value": "considerable potency"}]}
{"compound": "CCCC[C@H](NC(=O)/C=C(\\C)c1ccc(C(F)(F)P(=O)(OCOC(=O)C(C)(C)C)OCOC(=O)C(C)(C)C)cc1)C(=O)N1C[C@@H]2C[C@@H]2[C@@H]1C(=O)N[C@@H](CCC(N)=O)C(C)OCc1ccccc1", "note": "(stereo partly drawn) [compound 36]", "values": [{"measurement": "effect on pStat3 band at 25 µM", "setting": "Tyr705 of Stat3", "value": "only partially reduced"}, {"measurement": "concentration with noticeable inhibition of pStat3", "setting": "Tyr705 of Stat3", "value": "≥ 25", "unit": "µM"}, {"measurement": "fold less potent at inhibiting Stat3 phosphorylation", "setting": "Tyr705 of Stat3; relative to 35", "value": "20–25 fold"}]}
{"compound": "CCCC[C@H](NC(=O)/C=C(\\C)c1ccc(C(F)(F)P(=O)(OCOC(=O)C(C)(C)C)OCOC(=O)C(C)(C)C)cc1)C(=O)N1C[C@H]2C[C@H]2[C@H]1C(=O)N[C@H](C)CCC(N)=O", "note": "[compound 37]", "values": [{"measurement": "Akt Ser473 phosphorylation", "setting": "Ser473 of Akt", "value": "do not inhibit Akt phosphorylation"}, {"measurement": "FAK Tyr861 phosphorylation", "setting": "[2]", "value": "no reduction of Tyr861 phosphorylation"}, {"measurement": "Stat5 phosphorylation", "setting": "Tyr694 of Stat5", "value": "not inhibited"}, {"measurement": "concentration at which pStat3 was completely inhibited", "setting": "Tyr705 of Stat3", "value": 0.5, "unit": "µM"}, {"measurement": "time at which pStat3 formation was completely inhibited", "setting": "Tyr705 of Stat3", "value": 30, "unit": "min"}, {"measurement": "time for which complete inhibition of pStat3 was sustained", "setting": "Tyr705 of Stat3", "value": 4, "unit": "h"}, {"measurement": "concentration of complete inhibition of Stat1 phosphorylation", "setting": "Tyr701 of Stat1", "value": 5, "unit": "µM"}, {"measurement": "increase in Stat3 phosphorylation induced by EGF", "setting": "Stat3 [3]", "value": "completely inhibited"}, {"measurement": "ability to inhibit constitutive phosphorylation of Stat3", "setting": "Stat3 [4]", "value": "considerable potency"}]}
{"compound": "CCCC[C@H](NC(=O)/C=C(\\C)c1ccc(C(F)(F)P(=O)(OCOC(=O)C(C)(C)C)OCOC(=O)C(C)(C)C)cc1)C(=O)N1C[C@@H]2C[C@@H]2[C@@H]1C(=O)N[C@H](C)CCC(N)=O", "note": "[compound 38]", "values": [{"measurement": "effect on pStat3 band at 25 µM", "setting": "Tyr705 of Stat3", "value": "only partially reduced"}]}
{"compound": "CCCC[C@H](NC(=O)/C=C(\\C)c1ccc(C(F)(F)P(=O)(OCOC(=O)C(C)(C)C)OCOC(=O)C(C)(C)C)cc1)C(=O)N1CC2CC2C1C(=O)NCCNC(N)=O", "note": "(stereo partly drawn) [compound 39]", "values": [{"measurement": "concentration at which pStat3 was completely inhibited", "setting": "Tyr705 of Stat3", "value": 5, "unit": "µM"}, {"measurement": "inhibition of the phosphorylation of Stat3 up to 1 µM", "setting": "Tyr705 of Stat3; MDA-MB-468, up to 1 µM, 2 h", "value": "little inhibition"}]}
{"compound": "CCOP(=O)(OCC)C(F)(F)c1ccc(/C(C)=C/C(=O)N[C@H]2CCc3cccc4c3N(C2=O)[C@H](C(=O)N[C@H](C)CCC(N)=O)C4)cc1", "note": "[compound 40]", "values": [{"measurement": "effect on pStat3 band at 25 µM", "setting": "Tyr705 of Stat3", "value": "no effect on Stat3 phosphorylation"}]}
{"compound": "Cc1nc(Nc2ncc(C(=O)Nc3c(C)cccc3Cl)s2)cc(N2CCN(CCO)CC2)n1", "note": "[dasatinib]", "values": [{"measurement": "levels of Tyr861 phosphorylation on treatment", "setting": "Tyr861 of FAK", "value": "decrease"}]}
